Screening data (PubChem BioAssay)
The list is not random: actives were taken first. Their share in the collection is about 1.2%.
G6PDH CS: L. mesenteroides G6PDH inhibitors, counter-screen for G6PDH-coupled screening assays, biochemical, Leuconostoc mesenteroides enzyme | glucose-6-phosphate dehydrogenase [Leuconostoc mesenteroides] | Purified L. mesenteroides G6PDH, diaphorase/resazurin coupled fluorescence, 45 min | inhibition, % at 5 µM | 200,000 tested, 0.12% active | AID 1020, 2008; in the data active = inhibition above about 50%
Diaphorase act: compounds boosting diaphorase resazurin reduction – biochemical, uHTS, resorufin fluorescence, counter-screen for diaphorase-coupled primary assays, primary screen; activation factor at 20 µM; Diaphorase/resazurin coupled assay, 16 min; active compounds read high; 1 = vehicle wells, 0 = NADH-free wells; 190,000 tested, 0.005% active;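 active = diaphorase activity raised at least twofold by the compound at 20 µM; inactive = activation factor below 2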
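Material: bacterial diaphorase enzyme (C. kluyveri); amount: enzyme 0.07 U/mL final; reagent: NADH substrate 0.114 mM plus resazurin dye 0.1 mM, final; doses: single compound dose of 20 µM, 1% DMSO final; timing: 16 min enzyme reaction, ambient temperature; measured by: fluorescence of resorufin, 544 nm excitation, 590 nm emission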
PfG6PD inh: PfG6PD enzyme inhibitors, primary screen, biochemical, fluorescence intensity, uHTS; PfGluPho enzyme, NADPH resazurin-diaphorase fluorescence; inhibition, % at 20 µM; 350,000 tested, 0.78% active;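 active = inhibition reaching at least a set limit at 20 µM in the primary screen, cut at about 59% in these data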
HKDC1 inh: HKDC1 hexokinase inhibitors, primary screen, biochemical, fluorescence, uHTS | recombinant HKDC1, G6PDH/diaphorase resazurin coupled fluorescence | inhibition, % at 20 µM | 340,000 tested, 0.16% active;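 active = inhibition above about 35% when tested at 20 µM, limit read from the data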
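Incubation: 90 min at room temperature in dark / Material: recombinant HKDC1 (HK5) hexokinase enzyme, produced in-house / Quantity: enzyme 5 µg/mL final / Compound: one dose of 20 µM, 1% DMSO / Reagent: glucose and ATP substrates / Buffer or medium: Tris pH 8.0 buffer with MgCl2, Tween-20, BSA, BME / Technique: resorufin fluorescence at 613 nm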
Diaph inh CS: diaphorase inhibitors and chemical oxidizers, primary screen, counter-screen for diaphorase-coupled primary assays, biochemical, uHTS, resorufin fluorescence; inhibition, % at 20 µM; AID 1217, 2008; diaphorase resazurin-to-resorufin fluorescence, NADH, 16 min; bacterial (C. kluyveri) enzyme, not human; 190,000 tested, 0.69% active;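 active = primary screen inhibition at 20 µM above a set limit, cut at about 50% in these data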
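Test system: bacterial diaphorase enzyme (C. kluyveri); Quantity: 0.14 U/mL diaphorase, enzyme working solution; Times: reaction incubation of 16 min at room temperature; Measured by: fluorescence of resorufin formed from resazurin, Ex 544/Em 590 nm; Benchmarks: positive control minus NADH, DMSO neutral control.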
PfGluPho conf: PfG6PD inhibitors, hit retest, confirmation, biochemical, fluorescence intensity, single concentration. 2,400 tested, 34% active. inhibition, % at 20 µM. shares compounds with PfG6PD inh. AID 504753, 2011. recombinant PfGluPho, NADPH-diaphorase-resazurin fluorescence;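 active = inhibition of at least 50% at 20 µM in any single replicate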
Diaphorase 10uM: diaphorase inhibitors and chemical oxidizers, confirmation, counter-screen for P. falciparum G6PD inhibitor project, biochemical, fluorescence intensity, 10 µM NADPH; inhibition, % at 20 µM; diaphorase-coupled resazurin reduction, NADPH 10 uM; shares compounds with PfG6PD inh; 820 tested, 39% active;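 active = average inhibition reaching 50% or more with the compound at 20 µM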;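 also: resorufin red fluorescence formed as diaphorase reduces resazurin using NADPH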
Diaph ctr 30uM: diaphorase inhibitors and chemical oxidizers, confirmation, counter-screen for P. falciparum G6PD inhibitor project, biochemical, fluorescence intensity, 30 µM NADPH; inhibition, % at 20 µM; shares compounds with PfG6PD inh; AID 504863, 2011; Diaphorase/resazurin coupled assay, resorufin fluorescence; 820 tested, 29% active;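 active = inhibition averaging 50% or more, tested at 20 µM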
Hits are given with their value; . = inactive; / = not tested or not shown; ! = not active in a repeat.

SMILES	G6PDH CS	Diaphorase act	PfG6PD inh	HKDC1 inh	Diaph inh CS	PfGluPho conf	others
CCOc1ccc(Br)cc1S(=O)(=O)Nc1cccc(S(=O)(=O)N2CCOCC2)c1	/	/	.	.	/	/
Cc1ccccc1-c1nc(C(=O)NCC2CCCO2)cc2c1[nH]c1ccccc12 (configuration not stated)	/	/	59.7	.	/	.
Cc1ccc(C(=O)NCCNS(=O)(=O)c2ccccc2[N+](=O)[O-])cc1	/	/	.	.	/	/
Cc1ccc(S(=O)(=O)/N=C(\c2ccccc2)N(C)S(=O)(=O)c2ccc(C)cc2)cc1	.	.	.	.	.	/
CCOC(=O)C1C(=O)NC(SCC(=O)Nc2nccs2)=C(C#N)C1c1ccccc1OCC (configuration not stated)	.	.	70	.	.	.
Cc1onc(C(=O)Nc2sc3c(c2C(N)=O)CCCC3)c1[N+](=O)[O-]	/	/	64	.	/	.
COc1cccc(C(=O)NC2CCN(CC(=O)Nc3ccccc3Cl)CC2)c1	/	/	.	.	/	/
COc1ccc(-c2csc(/C(C#N)=C\c3ccc(OC)c([N+](=O)[O-])c3)n2)cc1	.	.	.	.	.	/
CCN1CCN(Cc2ccc(NC(=O)c3ccc(C)c(/C=C/c4cnc(Nc5cc(N6CCNCC6)nc(C)n5)cn4)c3)cc2C(F)(F)F)CC1	/	/	66.4!	.	/	.
Cc1ccc(C(=O)N2CCSC2=S)cc1	.	.	.	.	.	/
Cn1cc(SCC(=O)N2CCCc3ccccc32)c2ccccc21	.	.	59.7	.	.	.
O=S1(=O)CCN(Cc2ccncc2)CC1	/	/	.	/	/	/
CCSC1=C(C#N)C(c2ccc(OC)c(OC)c2)CC(=O)N1 (configuration not stated)	.	.	.	.	.	/
Cc1cc(C)c2[nH]c(C(=O)Nc3ccc4c(c3)OCO4)cc2c1	/	/	61	.	/	.
COc1ccc(C(=O)Nc2sc3c(c2C(=O)O)CC(C)(C)OC3)cc1	.	.	91	.	.	48	Diaphorase 10uM=.;Diaph ctr 30uM=.
c1ccc2c(c1)CCN(c1nc3cc4c(cc3s1)OCCO4)C2	.	.	64.1	.	.	.
O=C(Nc1cccn(Cc2c(F)cccc2Cl)c1=O)NC1CCCCC1	.	.	.	.	.	/
O=C(Nc1sc2c(c1C(=O)O)CCC2)c1ccc(F)cc1	.	.	91.0	.	.	53.5	Diaphorase 10uM=.;Diaph ctr 30uM=.
COc1c2ccoc2c(OCC=C(C)C)c2oc(=O)ccc12	.	.	67.8	.	.	54.2	Diaphorase 10uM=.;Diaph ctr 30uM=.
NC(=S)N/N=C\c1ccccc1OCc1ccccc1	.	.	.	.	.	/
Cn1c(Cc2ccccc2)nnc1SCc1cc(=O)n2ccsc2n1	.	.	.	.	.	/
CCCC(=O)OCCNc1cc(Sc2nc3ccccc3[nH]2)c2nonc2c1[N+](=O)[O-]	.	.	65	.	.	.
Cc1nn(-c2ccc(Cl)cc2)c(=O)c2ccccc12	.	.	.	.	.	/
Cc1ccc(-c2csc(NC(=O)/C=C/c3ccco3)c2C(=O)O)cc1	.	.	92.5	.	.	57.5	Diaphorase 10uM=57.9;Diaph ctr 30uM=59.2
Cc1ccc(-c2nc(C(=O)NCC3CCCO3)cc3c2[nH]c2ccccc23)cc1 (configuration not stated)	/	/	.	.	/	/
SMILES	G6PDH CS	Diaphorase act	PfG6PD inh	HKDC1 inh	Diaph inh CS	PfGluPho conf	others
c1ccc(C2=Nn3c(nnc3-c3cc(-c4ccccc4)n[nH]3)SC2)cc1	.	.	60	.	.	.
COc1ccc2oc(C)c(C(N)=O)c2c1	.	.	.	.	.	/
Cn1cc(SCC(=O)N2CCOCC2)c2ccccc21	.	.	.	.	.	/
O=C(c1c(F)cccc1F)N1CCCc2ccccc21	/	/	.	.	/	/
O=C(Nc1sc2c(c1C(=O)O)CCC2)c1cccs1	.	.	.	.	.	/
Cc1cccc(NC2=C(NC(=O)c3ccccc3)C(=O)c3ccccc3C2=O)c1	.	.	83.5	.	.	68.6	Diaphorase 10uM=.;Diaph ctr 30uM=.
COc1cccc2nc3cc(C)c(C)cc3nc12	/	/	95.6	.	/	57.0	Diaphorase 10uM=.;Diaph ctr 30uM=.
CC1CC(=O)Nc2ccccc2N1C(=O)COc1ccccc1C(N)=O (configuration not stated)	/	/	.	/	/	/
NC(=S)NN=Cc1cc(-c2cccc(N)c2)ccn1	/	/	68.9	/	/	.
CC(C)[C@H](NC(=O)c1ccco1)C(=O)N(C)Cc1ccc(C(F)(F)F)cc1	/	/	.	.	/	/
Cc1cc(C)cc(NC(=S)Nc2cccc3cnccc23)c1	.	.	.	.	.	/
Oc1ccc(Br)cc1/C=N/n1c(C2CCCCC2)n[nH]c1=S	/	/	.	.	/	/
Fc1ccc(C[n+]2csc3ccccc32)cc1	.	.	63.8	.	.	.
CN1CCSc2ccc(C(=O)Nc3cccc(F)c3)cc21	/	/	63.5	.	/	.
NC(=O)c1cnn2c(-c3ccc(Cl)cc3Cl)ccnc12	/	/	.	.	/	/
COCCn1c(-c2ccc(OC)cc2)nc2ccccc21	.	.	.	.	.	/
O=C(O)c1c(NC(=O)c2cccc3ccccc23)sc2c1CCC2	.	.	.	.	.	/
COc1ccc(C2C(C#N)=C(N)SC(N)=C2C#N)cc1OC	.	.	.	.	.	/
CN(CCO)c1cc(Sc2nc3ccccc3s2)c2nonc2c1[N+](=O)[O-]	.	.	87.8	.	.	69.7	Diaphorase 10uM=.;Diaph ctr 30uM=.
Cc1ccc(O)c(N=Cc2ccc(C)s2)c1	.	.	67.0	.	.	.
O=C(CN1CCN(S(=O)(=O)c2ccc(Br)s2)CC1)NCC1CCCCC1	/	/	.	/	/	/
COc1ccccc1-c1oc2ccccc2c1-c1ccc2cc[nH]c2c1	/	/	63.3	.	/	.
CCCC[N+](CC#Cc1ccccc1)(CCCC)CCCS(=O)(=O)[O-]	.	.	.	.	.	/
